ChEMBL document CHEMBL1773050, “Identification of inhibitors that block vaccinia virus infection by targeting the DNA synthesis processivity factor D4” (J Med Chem, 2011)
pEC50, pIC50: −log10 of the molar value. Converted amounts (≈) assume the structure as drawn.

Legend:
[1] = molecular target: Uracil-DNA glycosylase (Vaccinia virus (strain Western Reserve) (VACV) (Vaccinia virus (strainWR)), UniProt P04303); experiment: Inhibition of Vaccinia virus WR strain processivity factor D4 interaction with A20 protein assessed as inhibition of E9 DNA polymerase-mediated DIG-dUTP incorporation into DNA strand by rapid plate assay; parameters: species or system Orthopoxvirus vaccinia
Method in brief: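 Annealed biotinylated primer/100-bp template was coated on streptavidin plates. Compounds were 2-fold serial dilutions in DMSO. After 37 °C for 30 min, DIG-ELISA was read at 405 nm and normalised to DMSO and EDTA controls. Triplicates were used across at least three experiments.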

[2] = tested on: Vaccinia virus; experiment: Antiviral activity against Vaccinia virus infected in BSC-1 cells by plaque reduction assay; assay type: functional, organism-based; conditions: Orthopoxvirus vaccinia
[3] = molecular target: Uracil-DNA glycosylase (Vaccinia virus (strain Western Reserve) (VACV) (Vaccinia virus (strainWR))) (UniProt P04303); experiment: Binding affinity at Vaccinia virus WR strain D4 assessed as melting temperature at 50 uM by thermofluor method
Method in brief: (§1)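 Native D4 at 4 μM, His-tag removed and dialysed into buffer, was tested with or without 50 μM compound (final, 1% DMSO). Buffer was 25 mM Tris pH 7.2, 0.15 M NaCl, 5 mM ZnCl2, with Sypro Orange. Fluorescence was read from 25 to 80 °C at 1 °C/min. Tm is the unfolding midpoint, and ΔTm is Tm minus the DMSO mock. At least three independent experiments were run.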

[4] = Selectivity index, CC50 for African green monkey BSC-1 cells to EC50 for Vaccinia virus; assay type: toxicity, cell-based; conditions: read-out: Ratio CC50/EC50
[5] = molecular target: Uracil-DNA glycosylase (Vaccinia virus (strain Western Reserve) (VACV) (Vaccinia virus (strainWR))) (UniProt P04303); experiment: Binding affinity at Vaccinia virus WR strain D4 assessed as change in unfolding transition temperature at 50 uM by thermofluor method; method in brief: as §1
[6] = tested on: BSC-1; experiment: (§2) Cytotoxicity against african green monkey BSC1 cells infected with Vaccinia virus assessed as lactate dehydrogenase release after 20 hrs by microplate reader; assay type: cell-based; conditions: chlorocebus aethiops, bsc-1, 20 h
Method in brief: (§3)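 BSC-1 cells, seeded at 1 × 10^4 cells/well for 24 h, then received inhibitors at 2-fold serial dilutions in fresh medium with 1% DMSO for 20 h. LDH release into the medium was read at 492 nm after 30 min with reaction mixture in the dark. 2% Triton X-100 gave maximal release and 1% DMSO served as baseline. Triplicates were used, with three independent repeats, giving CC50.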

[7] = Solubility of the compound in phosphate buffer by chemiluminescence of total nitrogen contents; assay type: physicochemical
[8] = as §2; assay type: cell-based, BSC-1; conditions: chlorocebus aethiops, BSC-1 cells infected with Vaccinia virus; method in brief: as §3

SMILES	pIC50 [1]	pEC50 [2]	Tm [3] [°C]	selectivity ratio [4]	ΔTm [5] [°C]	CC50 [6] [µM]	solubility ([7]; buffer) [µg/mL]	solubility ([7]; phosphate buffer, read-out: solubility) [µg/mL]	CC50 at 20 h [8] [µM]
COc1ccc(NCc2nc3ccccc3n2CCOc2ccc(C)cc2)cc1	< 3.70	5.26	35.2	22	-3.2	121	–	–	–
COc1ccc(Nc2c(-c3cc(Br)ccc3O)nc3ncccn23)cc1OC	3.70	4.17	38.3	3	-0.1	> 200	–	–	–
COc1ccc(OCCn2c(NC(=O)c3ccc(OC)cc3)nc3ccccc32)cc1	3.77	4.32	34.3	0.5	-4.1	23.2	–	–	–
COc1ccc(/C=C/c2nc(-c3ccccc3O)n(-c3ccccc3)n2)cc1OC	< 3.70	< 3.70	34.7	0.5	-3.7	107	–	–	–
Fc1ccc(Nc2c(-c3ccccn3)nc3ccc(Cl)cn23)cc1	< 3.70	5.42	34.7	53	-3.7	> 200	–	–	–
Oc1ccc(NCc2ccccc2OCc2ccccc2)cc1	5.29	5.15	53.3	25	14.9	175	1.1 (≈ 3.6 µM)	–	–
CCOC(=O)c1cnc2c(ccc3ccccc32)c1Nc1ccc(N(C)C)cc1	3.86	–	36.3	–	-1.5	> 200	–	–	–
COc1cc(NC(=O)c2cccc3c2C(=O)N(C2CCCCC2)C3)cc(OC)c1OC	< 3.70	< 3.70	33.2	–	-4.9	> 200	–	–	–
COc1cc(-c2nc(-c3ccccc3)c(-c3ccc(Br)cc3)[nH]2)cc(OC)c1O	4.04	4.78	43	3	4.6	57.2	1.4 (≈ 3.1 µM)	–	–
Cc1ccccc1Nc1c(-c2ccc(Br)cc2O)nc2sccn12	< 3.70	< 3.70	36.5	9	-1.9	142	–	–	–
Cn1c(=O)n(C)c2cc(NS(=O)(=O)c3ccc(C(C)(C)C)cc3)c(NCc3ccccc3)cc21	3.88	4.73	48.4	> 10	10	> 200	0.9 (≈ 1.88 µM)	–	–
COc1ccc(Nc2cc(C(=O)NCCCN3CCN(c4ccccc4F)CC3)c3ccccc3n2)c(OC)c1	< 3.70	4.59	34.8	8	-3.6	> 200	–	–	–
OC1COc2ccc(-c3cc(-c4ccc(F)cc4)c4c(n3)-c3cc(Cl)ccc3OC4)cc2N1 (stereo unspecified)	< 3.70	4.13	34.9	3	-3.5	> 200	–	–	–
Cc1cc2n(n1)C(c1cc(C(C)(C)C)c(O)cc1O)Nc1ccccc1-2 (stereo unspecified)	3.86	4.67	44.3	4	4.9	92.8	19.1 (≈ 54.7 µM)	–	–
CCOc1ccc2c(c1)C1CC=CC1[C@H](c1ccccc1Cl)N2 (stereo partly specified)	3.66	4.65	35.2	9	-5	> 200	–	–	–
COC(=O)CC1Oc2ccc(C)cc2-n2cc(-c3ccc(F)cc3)nc21 (stereo unspecified)	< 3.70	< 3.70	32.2	0.4	-6.6	84.1	–	–	–
CCOc1ccccc1C(=O)Nc1ccc2nc3c(c(Nc4ccc(OC)c(OC)c4)c2c1)CCCC3	3.98	< 3.70	36.3	11	-2.1	73.7	–	–	–
C=C(Cn1cc(C(=O)c2ccc(CC)cc2)c(=O)c2ccccc21)Nc1ccc(OC)c(OC)c1	< 3.70	< 3.70	35.4	0.3	-3.2	52.9	–	–	–
Cc1ccc2oc(-c3ccc(Cl)cc3)c(O)c(=O)c2c1	3.71	–	36.4	–	-2	> 200	–	–	–
Cc1ccnc(NC(c2ccccc2F)c2ccc3cccnc3c2O)c1 (stereo unspecified)	3.80	5.54	36.4	69	-2	> 200	–	–	–
COc1ccc(Nc2nc(Nc3ccc(OC)cc3OC)nc(N3CCOCC3)n2)c(OC)c1	< 3.70	–	35	–	-3.4	170	–	–	–
O=S(=O)(c1ccc(C2=CSC(Nc3ccc(F)cc3)N2CCCCCCO)cc1)N1CCCC1 (stereo unspecified)	< 3.70	5.49	35.1	63	-3.3	> 200	–	–	–
COc1ccc(N2CCN(Cc3nc4c(c(=O)[nH]c(=O)n4C)n3Cc3ccc(Cl)cc3)CC2)cc1	< 3.70	< 3.70	35.9	0.4	-2.5	92.8	–	–	–
COc1cc(-c2nc3ccc(Cl)cn3c2Nc2ccc3c(c2)OCCO3)ccc1O	< 3.70	4.97	36.9	18	-1.5	> 200	–	–	–
CN(C)c1ccc(NC(=O)CSc2nc(-c3ccco3)cc(C(F)(F)F)n2)cc1	3.85	< 3.70	35.1	4	-1.7	57.2	–	–	–
Oc1ccc(Cl)cc1Sc1cc(Cl)ccc1O [FENTICLOR]	4.41	4.73	–	–	–	–	–	–	–
COc1ccc(C)cc1N(CC(=O)N1CCC(C)CC1)S(=O)(=O)c1ccc(C)cc1	3.76	–	33.6	–	-4.8	> 200	–	–	–
O=C1c2ccccc2-c2onc3c2C1C(NC1CCCCC1)C=C3NCCO (stereo unspecified)	4.47	–	–	–	–	–	–	1.4 (≈ 3.69 µM)	127
